What was measured:
[1] = molecular target: T1, Muscarinic acetylcholine receptor M1 (Homo sapiens) (UniProt P11229); assay: Agonist activity at human M1 receptor expressed in CHOK1 cells assessed as increase in calcium flux at 10 uM by fluorimetric method relative to control; assay type: functional, cell-based
T1 sequence (whole entry): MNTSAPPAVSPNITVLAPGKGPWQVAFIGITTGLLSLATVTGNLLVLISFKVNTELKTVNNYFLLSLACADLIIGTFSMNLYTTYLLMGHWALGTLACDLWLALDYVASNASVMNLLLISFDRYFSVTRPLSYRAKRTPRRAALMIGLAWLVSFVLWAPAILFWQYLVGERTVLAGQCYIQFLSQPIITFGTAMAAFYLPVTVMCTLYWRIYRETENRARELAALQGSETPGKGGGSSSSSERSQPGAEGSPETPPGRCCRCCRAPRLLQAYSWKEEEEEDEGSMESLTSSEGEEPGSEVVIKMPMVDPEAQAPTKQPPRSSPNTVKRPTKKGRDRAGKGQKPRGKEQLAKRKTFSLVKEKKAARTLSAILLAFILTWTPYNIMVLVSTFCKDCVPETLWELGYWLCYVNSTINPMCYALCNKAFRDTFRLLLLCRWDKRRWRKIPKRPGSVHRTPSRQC

[2] = molecular target: 5-hydroxytryptamine receptor 1B (Homo sapiens, UniProt P28222); assay: Agonist activity at human 5-HT1B receptor expressed in HeLa cells assessed as increase in cAMP accumulation at 10 uM measured after 20 mins by HTRF method relative to control; assay type: functional, cell-based
Sequence of 5-hydroxytryptamine receptor 1B (P28222 whole entry): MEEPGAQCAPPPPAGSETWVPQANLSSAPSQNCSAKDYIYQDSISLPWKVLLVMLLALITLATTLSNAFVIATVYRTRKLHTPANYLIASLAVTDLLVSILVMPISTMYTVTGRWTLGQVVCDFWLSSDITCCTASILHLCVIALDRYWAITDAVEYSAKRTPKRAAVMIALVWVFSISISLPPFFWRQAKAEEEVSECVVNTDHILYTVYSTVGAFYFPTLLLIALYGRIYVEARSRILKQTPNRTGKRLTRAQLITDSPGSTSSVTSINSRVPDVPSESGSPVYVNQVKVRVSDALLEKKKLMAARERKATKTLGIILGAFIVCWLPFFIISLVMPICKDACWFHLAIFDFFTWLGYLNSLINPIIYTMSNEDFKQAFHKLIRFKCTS

[3] = species: Homo sapiens; assay: Inhibition of sodium channel site2 (unknown origin) at 10 uM by radioligand binding assay relative to control
[4] = species: Rattus norvegicus; assay: Displacement of [3H]nitrendipine from L-type calcium channel dihydropyridine (nifedipine) binding site in rat brain 10 uM measured after 90 mins by scintillation counting method
[5] = Clearance in bile duct cannulated rat at 0.3 mg/kg, iv via infusion for 1 hr; assay type: ADME, organism-based; conditions: in vivo
In short: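 Plasma clearance was taken from a study in bile duct cannulated rats.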

[6] = molecular target: Muscarinic acetylcholine receptor M3 (Homo sapiens) (UniProt P20309); assay: Antagonist activity at human M3 receptor expressed in CHOK1 cells assessed as inhibition of acetylcholine-induced calcium flux at 10 uM by fluorimetric method relative to control; assay type: functional, cell-based
Sequence of Muscarinic acetylcholine receptor M3 (Homo sapiens) (P20309 whole entry, looked up): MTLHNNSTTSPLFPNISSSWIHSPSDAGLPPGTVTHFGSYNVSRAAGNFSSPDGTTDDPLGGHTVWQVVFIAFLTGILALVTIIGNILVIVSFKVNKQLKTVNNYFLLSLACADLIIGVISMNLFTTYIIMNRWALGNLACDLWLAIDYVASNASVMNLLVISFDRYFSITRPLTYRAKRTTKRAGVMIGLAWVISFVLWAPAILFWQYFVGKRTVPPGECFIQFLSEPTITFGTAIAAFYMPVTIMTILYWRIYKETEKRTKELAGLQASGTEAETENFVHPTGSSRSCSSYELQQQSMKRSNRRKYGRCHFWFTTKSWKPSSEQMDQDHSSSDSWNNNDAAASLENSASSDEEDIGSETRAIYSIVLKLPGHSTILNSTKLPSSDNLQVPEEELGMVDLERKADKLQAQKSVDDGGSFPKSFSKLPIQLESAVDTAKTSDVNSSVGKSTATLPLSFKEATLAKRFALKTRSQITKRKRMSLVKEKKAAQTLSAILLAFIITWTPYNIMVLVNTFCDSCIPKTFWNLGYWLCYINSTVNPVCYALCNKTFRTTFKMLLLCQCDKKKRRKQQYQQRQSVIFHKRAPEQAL

[7] = species: Rattus norvegicus; assay: Displacement of [3H]GABA from rat brain GABA transporter at 10 uM after 30 mins by scintillation counting method
[8] = molecular target: Angiotensin-converting enzyme (Homo sapiens) (UniProt P12821); assay: Inhibition of ACE (unknown origin) at 10 uM by radioligand binding assay relative to control
Sequence of Angiotensin-converting enzyme (Homo sapiens) (P12821 whole entry): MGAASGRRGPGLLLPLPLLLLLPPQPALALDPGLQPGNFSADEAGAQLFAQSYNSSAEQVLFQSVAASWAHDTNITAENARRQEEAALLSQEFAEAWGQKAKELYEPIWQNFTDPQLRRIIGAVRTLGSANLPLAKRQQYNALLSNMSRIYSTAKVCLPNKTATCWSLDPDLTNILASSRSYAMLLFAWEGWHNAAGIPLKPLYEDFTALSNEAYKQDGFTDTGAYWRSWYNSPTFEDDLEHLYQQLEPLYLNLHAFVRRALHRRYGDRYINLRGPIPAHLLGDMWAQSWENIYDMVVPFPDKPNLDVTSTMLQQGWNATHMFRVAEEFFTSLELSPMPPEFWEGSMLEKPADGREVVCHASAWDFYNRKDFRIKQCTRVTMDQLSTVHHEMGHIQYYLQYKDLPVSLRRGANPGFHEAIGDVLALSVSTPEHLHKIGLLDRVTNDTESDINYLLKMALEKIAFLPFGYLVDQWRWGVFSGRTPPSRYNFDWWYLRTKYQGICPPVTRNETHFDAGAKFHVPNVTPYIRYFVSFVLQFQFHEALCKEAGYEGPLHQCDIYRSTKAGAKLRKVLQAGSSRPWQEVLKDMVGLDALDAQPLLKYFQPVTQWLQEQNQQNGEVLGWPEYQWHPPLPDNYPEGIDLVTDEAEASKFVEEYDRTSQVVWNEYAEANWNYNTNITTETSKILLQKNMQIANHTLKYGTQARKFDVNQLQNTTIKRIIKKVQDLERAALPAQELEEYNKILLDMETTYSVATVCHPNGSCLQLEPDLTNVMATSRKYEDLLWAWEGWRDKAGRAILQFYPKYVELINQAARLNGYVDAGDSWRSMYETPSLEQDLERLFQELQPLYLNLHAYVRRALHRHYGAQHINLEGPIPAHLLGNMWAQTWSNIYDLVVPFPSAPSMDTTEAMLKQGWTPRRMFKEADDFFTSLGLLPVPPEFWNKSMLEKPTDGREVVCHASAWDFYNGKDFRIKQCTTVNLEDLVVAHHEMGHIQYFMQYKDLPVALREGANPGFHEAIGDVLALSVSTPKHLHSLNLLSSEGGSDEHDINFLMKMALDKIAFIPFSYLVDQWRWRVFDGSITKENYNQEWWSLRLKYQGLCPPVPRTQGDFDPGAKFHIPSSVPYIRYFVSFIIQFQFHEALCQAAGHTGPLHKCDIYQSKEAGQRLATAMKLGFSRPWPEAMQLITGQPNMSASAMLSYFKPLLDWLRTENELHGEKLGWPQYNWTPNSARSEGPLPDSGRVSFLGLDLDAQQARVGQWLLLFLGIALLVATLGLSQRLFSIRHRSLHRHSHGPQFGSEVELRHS

[9] = molecular target: Sodium-dependent noradrenaline transporter (Homo sapiens, UniProt P23975); assay: Displacement of [3H]nisoxetine from recombinant human norepinephrine transporter after 120 min by scintillation counting method
Sequence of Sodium-dependent noradrenaline transporter (P23975 whole entry, the tested form may be a part): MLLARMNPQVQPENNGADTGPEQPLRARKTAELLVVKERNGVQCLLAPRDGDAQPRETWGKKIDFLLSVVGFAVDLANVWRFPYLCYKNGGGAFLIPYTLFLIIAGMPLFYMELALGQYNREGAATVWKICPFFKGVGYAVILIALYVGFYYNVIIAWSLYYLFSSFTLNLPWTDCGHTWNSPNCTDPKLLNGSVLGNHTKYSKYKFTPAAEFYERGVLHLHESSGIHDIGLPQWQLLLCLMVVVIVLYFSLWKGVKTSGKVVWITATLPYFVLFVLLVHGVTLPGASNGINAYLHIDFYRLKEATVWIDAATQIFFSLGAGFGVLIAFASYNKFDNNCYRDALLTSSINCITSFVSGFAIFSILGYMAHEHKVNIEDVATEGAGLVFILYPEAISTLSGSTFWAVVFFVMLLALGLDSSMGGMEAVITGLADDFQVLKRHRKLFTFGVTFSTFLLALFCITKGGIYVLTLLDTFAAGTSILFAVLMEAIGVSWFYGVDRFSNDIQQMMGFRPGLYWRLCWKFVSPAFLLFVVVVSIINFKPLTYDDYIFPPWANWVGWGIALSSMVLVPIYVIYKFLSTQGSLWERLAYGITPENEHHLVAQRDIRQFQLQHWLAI

[10] = Renal clearance in rat at 0.3 mg/kg, iv via infusion for 1 hr; assay type: ADME, organism-based, Kidney; conditions: in vivo
[11] = molecular target: Beta-2 adrenergic receptor (Homo sapiens) (UniProt P07550); assay: Agonist activity at recombinant human beta2 receptor expressed in CHOK1 cells assessed as increase in cAMP accumulation at 10 uM after 30 mins by HTRF assay relative to control; assay type: functional, cell-based
Sequence of Beta-2 adrenergic receptor (Homo sapiens) (P07550 whole entry, looked up): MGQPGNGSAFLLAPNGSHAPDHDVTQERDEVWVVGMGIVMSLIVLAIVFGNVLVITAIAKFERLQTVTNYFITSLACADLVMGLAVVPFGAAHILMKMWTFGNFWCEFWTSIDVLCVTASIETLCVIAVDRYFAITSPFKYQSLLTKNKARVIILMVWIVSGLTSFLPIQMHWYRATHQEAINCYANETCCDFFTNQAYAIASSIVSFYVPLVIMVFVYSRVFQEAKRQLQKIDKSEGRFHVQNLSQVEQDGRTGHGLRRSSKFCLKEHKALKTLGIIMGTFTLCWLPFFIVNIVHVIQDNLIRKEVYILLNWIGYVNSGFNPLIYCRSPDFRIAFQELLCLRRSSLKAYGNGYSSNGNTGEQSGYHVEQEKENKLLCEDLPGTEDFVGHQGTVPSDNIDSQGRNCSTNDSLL

[12] = molecular target: Histamine H3 receptor (Homo sapiens) (UniProt Q9Y5N1); assay: Agonist activity at recombinant human H3 receptor expressed in CHOK1 cells assessed as increase in cAMP accumulation at 10 uM measured after 10 mins by HTRF assay relative to control; assay type: functional, cell-based
Sequence of Histamine H3 receptor (Homo sapiens) (Q9Y5N1 whole entry): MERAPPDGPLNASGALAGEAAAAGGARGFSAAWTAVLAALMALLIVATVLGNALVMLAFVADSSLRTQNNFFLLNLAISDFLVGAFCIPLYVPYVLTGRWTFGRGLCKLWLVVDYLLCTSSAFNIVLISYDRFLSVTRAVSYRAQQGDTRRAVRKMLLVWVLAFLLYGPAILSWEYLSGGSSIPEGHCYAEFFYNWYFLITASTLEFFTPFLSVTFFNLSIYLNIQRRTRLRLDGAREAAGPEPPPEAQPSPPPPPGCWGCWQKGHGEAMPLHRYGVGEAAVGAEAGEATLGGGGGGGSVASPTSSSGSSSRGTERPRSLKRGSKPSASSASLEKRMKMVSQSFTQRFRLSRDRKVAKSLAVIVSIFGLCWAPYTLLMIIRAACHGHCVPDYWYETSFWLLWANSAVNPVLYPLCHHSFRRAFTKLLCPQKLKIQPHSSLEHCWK

[13] = molecular target: 5-hydroxytryptamine receptor 4 (Homo sapiens) (UniProt Q13639); assay: Agonist activity at recombinant human 5-HT4E expressed in CHOK1 cells assessed as increase in cAMP accumulation at 10 uM measured after 30 mins by HTRF assay relative to control; assay type: functional, cell-based
[14] = molecular target: Sodium-dependent dopamine transporter (Homo sapiens, UniProt Q01959); assay: Displacement of [3H]BTCP from recombinant human dopamine transporter after 120 mins by scintillation counting method
Sequence of Sodium-dependent dopamine transporter (Q01959 whole entry, the tested form may be a part): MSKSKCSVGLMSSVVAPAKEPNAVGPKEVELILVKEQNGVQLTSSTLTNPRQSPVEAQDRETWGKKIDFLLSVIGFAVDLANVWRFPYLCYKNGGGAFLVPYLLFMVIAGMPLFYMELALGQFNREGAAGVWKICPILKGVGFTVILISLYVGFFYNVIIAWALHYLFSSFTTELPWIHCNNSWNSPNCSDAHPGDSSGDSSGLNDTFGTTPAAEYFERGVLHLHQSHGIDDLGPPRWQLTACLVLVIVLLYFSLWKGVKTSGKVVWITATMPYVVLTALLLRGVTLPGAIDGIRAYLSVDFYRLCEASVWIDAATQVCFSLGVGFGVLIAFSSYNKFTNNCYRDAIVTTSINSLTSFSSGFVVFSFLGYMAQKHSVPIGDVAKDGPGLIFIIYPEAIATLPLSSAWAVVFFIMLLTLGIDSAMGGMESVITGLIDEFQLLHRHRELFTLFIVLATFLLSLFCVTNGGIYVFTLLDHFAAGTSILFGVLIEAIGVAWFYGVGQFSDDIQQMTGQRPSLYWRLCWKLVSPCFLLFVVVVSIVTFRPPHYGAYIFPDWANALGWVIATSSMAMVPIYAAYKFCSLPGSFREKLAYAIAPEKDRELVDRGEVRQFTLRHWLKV

[15] = Unbound clearance in dog plasma at 0.3 mg/kg, iv via infusion for 0.5 hrs; assay type: ADME, organism-based, Canis lupus familiaris; conditions: in vivo
[16] = molecular target: Tyrosine-protein kinase Lck (Homo sapiens) (UniProt P06239); assay: Inhibition of recombinant human LCK at 10 uM using Ulight-Poly GAT[EAY(1:1:1)]n as substrate after 10 mins by LANCE assay
[17] = molecular target: Muscarinic acetylcholine receptor M2 (Homo sapiens) (UniProt P08172); assay: Agonist activity at recombinant human M2 receptor expressed in CHOK1 cells assessed as increase in cAMP accumulation at 10 uM measured after 10 mins by HTRF assay relative to control; assay type: functional, cell-based
Sequence of Muscarinic acetylcholine receptor M2 (Homo sapiens) (P08172 whole entry, the tested form may be a part): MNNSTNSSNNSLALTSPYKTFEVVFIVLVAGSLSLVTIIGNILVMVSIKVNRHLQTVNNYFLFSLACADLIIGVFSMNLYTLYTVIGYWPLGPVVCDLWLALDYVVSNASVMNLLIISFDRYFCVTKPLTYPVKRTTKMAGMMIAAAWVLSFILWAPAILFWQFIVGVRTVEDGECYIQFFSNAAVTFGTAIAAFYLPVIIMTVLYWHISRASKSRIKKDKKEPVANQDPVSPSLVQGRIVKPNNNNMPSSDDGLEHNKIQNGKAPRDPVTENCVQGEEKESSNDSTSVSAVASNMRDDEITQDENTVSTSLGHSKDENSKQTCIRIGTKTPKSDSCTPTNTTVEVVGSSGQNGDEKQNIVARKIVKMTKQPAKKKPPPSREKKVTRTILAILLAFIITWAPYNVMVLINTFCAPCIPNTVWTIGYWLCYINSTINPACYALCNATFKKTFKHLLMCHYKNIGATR

[18] = Terminal half-life in dog at 0.3 mg/kg, iv via infusion for 0.5 hrs; assay type: ADME, organism-based, Canis lupus familiaris; conditions: in vivo, read-out: beta t1/2 (converted)
In short: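 Dog IV pharmacokinetics, with half-life reported as two values: α (initial phase) and β (terminal phase) of the disposition profile.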

[19] = molecular target: Sodium channel protein type 3 subunit alpha (Homo sapiens, UniProt Q9NY46); assay: Inhibition of human Nav1.3 expressed in HEK cells by patch clamp electrophysiology method; assay type: cell-based
[20] = molecular target: Mu-type opioid receptor (Homo sapiens) (UniProt P35372); assay: Agonist activity at recombinant human MOR expressed in CHOK1 cells assessed as increase in cAMP accumulation at 10 uM measured after 10 mins by HTRF assay relative to control; assay type: functional, cell-based
[21] = molecular target: Sodium channel protein type 10 subunit alpha (Homo sapiens, UniProt Q9Y5Y9); assay: Inhibition of human Nav1.8 expressed in HEK cells by automated patchXpress electrophysiology method; assay type: cell-based
[22] = Unbound clearance in iv dosed mouse plasma; assay type: ADME, organism-based; conditions: in vivo
[23] = molecular target: Muscarinic acetylcholine receptor M2 (Homo sapiens) (UniProt P08172); assay: Antagonist activity at recombinant human M2 receptor expressed in CHOK1 cells assessed as inhibition of acetylcholine-induced cAMP accumulation at 10 uM measured after 10 mins by HTRF assay relative to control; assay type: functional, cell-based
[24] = Intrinsic clearance in human hepatocytes assessed per million cells; assay type: ADME, cell-based, Hepatocyte; conditions: read-out: CLH
[25] = molecular target: Muscarinic acetylcholine receptor M3 (Homo sapiens) (UniProt P20309); assay: Agonist activity at human M3 receptor expressed in CHOK1 cells assessed as increase in calcium flux at 10 uM by fluorimetric method relative to control; assay type: functional, cell-based
[26] = molecular target: Cytochrome P450 2C9 (Homo sapiens, UniProt P11712); assay: Inhibition of CYP2C9 (unknown origin); assay type: ADME
[27] = molecular target: Cannabinoid receptor 1 (Homo sapiens) (UniProt P21554); assay: Agonist activity at recombinant human CB1 receptor expressed in CHOK1 cells assessed as increase in cAMP accumulation at 10 uM after 20 mins by HTRF assay relative to control; assay type: functional, cell-based
[28] = species: Homo sapiens; assay: Displacement of [125I]alpha-bungarotoxin from human muscle type nAChR at 10 uM after 120 mins by scintillation counting method
[29] = molecular target: GABA-A receptor; alpha-1/beta-2/gamma-2 (Homo sapiens) (UniProt P14867+P47870+P18507); assay: Displacement of [3H]muscimol from recombinant human GABAalpha1beta2gamma2 at 10 uM measured after 120 mins by scintillation counting method; assay type: protein-complex assay
[30] = molecular target: Beta-1 adrenergic receptor (Homo sapiens) (UniProt P08588); assay: Agonist activity at recombinant human beta1 receptor expressed in HEK293 cells assessed as increase in cAMP accumulation at 10 uM after 30 mins by HTRF assay relative to control; assay type: functional, cell-based

N#Cc1cc(S(=O)(=O)Nc2ncns2)ccc1Oc1ccc(-c2cccc(C(F)(F)F)c2)cc1-c1ccnc(CNCCC2CCNCC2)c1
Activity [1]: 2% | Activity [2]: 141% | inhibition [3]: 92% | inhibition [4]: 31% | clearance [5]: 59.8 mL/min/kg | inhibition [6]: 29% | inhibition [7]: 5% | inhibition [8]: -8% | IC50 [9]: 4.25 µM | Ki [9]: 3.16 µM | CL renal at 1 h [10]: 0.0322 mL/min/kg | Activity [11]: 1% | Activity [12]: 7% | Activity [13]: 0% | IC50 [14]: 4.01 µM | Ki [14]: 2.12 µM | CL free [15]: 4759 mL/min/kg | inhibition [16]: 43% | Activity [17]: -9% | half-life [18]: 5.9 h | IC50 [19]: 6.44 to 11.5 µM | Activity [20]: 21% | IC50 [21]: 10 to 26 µM | CL free [22]: 12989 mL/min/kg | inhibition [23]: 24% | hepatocyte CLint [24]: 6.5 µL/min/1e6 cells | Activity [25]: 8% | IC50 [26]: 3.75 µM | Activity [27]: -7% | inhibition [28]: 21% | inhibition [29]: 0% | Activity [30]: -4%
